Results on 36 compounds are retold here after ChEMBL document CHEMBL1143384, “Discovery of novel inhibitors of Trypanosoma cruzi trans-sialidase from in silico screening” (Bioorg Med Chem Lett, 2009).

What is called inhibition is the percentage by which the read-out fell short of the control. Usually IC50 stands for the point on the concentration scale where inhibition reaches its midpoint. A high value points to lower potency. What is called Ki is a dissociation constant, usually derived from enzyme kinetics or from competition with a known ligand.

Calls of active or inactive are those of the source. No cut-off for these calls is given here.

Experiment [1] concerns the target T1, Trans-sialidase (Trypanosoma cruzi) (UniProt Q26966).
T1 sequence (whole entry): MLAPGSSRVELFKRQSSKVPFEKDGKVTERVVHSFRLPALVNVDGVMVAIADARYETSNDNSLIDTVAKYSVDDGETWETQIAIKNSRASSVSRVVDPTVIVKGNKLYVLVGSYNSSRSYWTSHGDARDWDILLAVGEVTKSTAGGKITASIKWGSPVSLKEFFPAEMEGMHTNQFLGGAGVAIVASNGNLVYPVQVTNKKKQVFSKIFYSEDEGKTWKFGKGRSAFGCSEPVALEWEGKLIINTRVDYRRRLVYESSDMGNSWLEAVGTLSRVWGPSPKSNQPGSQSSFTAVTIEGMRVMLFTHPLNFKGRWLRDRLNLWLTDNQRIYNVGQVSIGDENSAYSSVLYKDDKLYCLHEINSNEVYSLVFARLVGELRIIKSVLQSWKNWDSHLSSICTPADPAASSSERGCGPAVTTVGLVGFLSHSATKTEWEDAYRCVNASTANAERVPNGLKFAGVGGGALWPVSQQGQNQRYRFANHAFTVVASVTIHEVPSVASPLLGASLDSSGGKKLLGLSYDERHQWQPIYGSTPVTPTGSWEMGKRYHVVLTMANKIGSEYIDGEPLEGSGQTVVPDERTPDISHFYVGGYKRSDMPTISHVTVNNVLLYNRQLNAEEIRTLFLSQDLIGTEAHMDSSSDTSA
The experiment can be described thus: Inhibition of Trypanosoma cruzi trans-Sialidase at 1 mM by MuNANA assay. Put shortly: (§1)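 Recombinant TcTS in a continuous fluorimetric assay in 96-well format, with 4-methylumbelliferyl sialoside (MuNANA) as substrate, following sialic acid hydrolysis. Compounds were first screened at 1 mM, or at the highest concentration their solubility allowed, in triplicate. IC50 was then determined in the same assay for compounds inhibiting more than 50%.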

For experiment [2], the target named is T2, Trans-sialidase (Trypanosoma cruzi, UniProt Q26966).
T2 sequence (Q26966 whole entry): T1 sequence (whole entry)
The experiment in a line: Inhibition of Trypanosoma cruzi trans-Sialidase by MuNANA assay. Put shortly:
as §1

For experiment [3], the target named is T2, Trans-sialidase. The experiment can be described thus: Inhibition of Trypanosoma cruzi trans-Sialidase. Put shortly:
as §1

Experiment [4] concerns the target T2, Trans-sialidase. The experiment can be described thus: Inhibition of Trypanosoma cruzi trans-Sialidase by TIA assay. Put shortly: (§2)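 Trans-sialidase inhibition assay (TIA), which measures sialic acid transfer from sialyllactose as donor to 14C-radiolabelled lactose as acceptor.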
Experiment [5] deals with T1, Trans-sialidase (Trypanosoma cruzi). The experiment in a line: Inhibition of Trypanosoma cruzi trans-Sialidase at 0.5 mM by MuNANA assay. Put shortly: as §1
For experiment [6] the target is unchanged. The experiment in a line: Inhibition of Trypanosoma cruzi trans-Sialidase at 1 mM by TIA assay. Put shortly: as §2
The target is the same in experiment [7]. The experiment in a line: Inhibition of Trypanosoma cruzi trans-Sialidase at 0.05 mM by MuNANA assay. Put shortly:
as §1

The target is the same in experiment [8]. The experiment in a line: Inhibition of Trypanosoma cruzi trans-Sialidase at 0.1 mM by MuNANA assay. The essentials: as §1
For experiment [9] the target is unchanged. The experiment in a line: Inhibition of Trypanosoma cruzi trans-Sialidase at 0.125 mM by MuNANA assay. Put shortly: as §1
Experiment [10] shares this target. The experiment can be described thus: Inhibition of Trypanosoma cruzi trans-Sialidase at 0.01 mM by MuNANA assay. The essentials:
as §1

For experiment [11] the target is unchanged. The experiment in a line: Inhibition of Trypanosoma cruzi trans-Sialidase at 0.025 mM by MuNANA assay. The essentials:
as §1

For `O=C(O)C/C(=C\c1cccc(C(F)(F)F)c1)c1nc2ccccc2s1`, the inhibition in [1] is 92%. On Trans-sialidase [2], this compound returned an IC50 of 150 µM. As for `Cc1ccc(S(=O)(=O)Nc2nnc(SCC(=O)Nc3ccc4c(c3)OCO4)s2)cc1`, in experiment [1], the inhibition is 82%. This compound also registered an IC50 against Trans-sialidase [2] of 280 µM.

In the case of `CC(=O)N[C@H]1C(O)CC(P(=O)(O)CCO[C@H]2[C@@H](O)[C@@H](CO)OC(O)[C@@H]2O)=C[C@@H]1O` (single isomer, unassigned), the IC50 on Trans-sialidase [3] worked out at 1500 µM. This lies in the millimolar range. For `O=C(O)c1ccccc1C(=O)NCCCc1c(C(=O)O)[nH]c2cc3c(cc12)OCCO3`, the inhibition in experiment [1] worked out at 36%. On the same count and under the same terms, for `CC1(C)SC2c3ccccc3C(=O)N2C1C(=O)NC(Cc1c[nH]c2ccccc12)C(=O)O` (stereo unspecified) the value was 23%. `CCOc1ccccc1/C=C(\CC(=O)O)c1nc2ccccc2s1` had an inhibition in experiment [1] of 90%. The 50% inhibitory concentration (IC50) against Trans-sialidase [4] turned out to be 420 µM; against Trans-sialidase [2], 160 µM. For `COCCNC(=O)c1ccc(NS(=O)(=O)c2cc(Cl)sc2Cl)cc1`, in [1], the inhibition was determined as 50%. Compound `COc1cccc(/C=C(\CC(=O)O)c2nc3ccccc3s2)c1` displayed an inhibition in [1] of 91%. Also, the IC50 on Trans-sialidase [2] is 310 µM. `COc1cc(C2C(C(=O)c3ccc4c(c3)OCCO4)=C(O)C(=O)N2CCCN(C)C)cc(OC)c1OC` (stereo unspecified) returned an inhibition in experiment [5] of 41%. Regarding `CC(=O)c1sccc1NC(=O)c1ccccc1C(=O)O`, the inhibition came out at 79% in experiment [1] and 32% in [6]. Also, 290 µM corresponded to half-maximal inhibition against Trans-sialidase [2] (IC50). Regarding `COc1ccc(NC(=O)CC2(CC(=O)O)CCCCC2)cc1OC`, the result in experiment [1] was inactive. Take `COC(=O)c1ccc(Oc2ccc(C(F)(F)F)cc2NC(=O)c2ccccc2C(=O)O)s1`: the inhibition in [1] was 21%. Compound `Cc1c(NS(=O)(=O)c2cccc(C(=O)NCc3ccncc3)c2)c(=O)n(-c2ccccc2)n1C` displayed an inhibition in experiment [1] of 23%. With `O=C(O)C/C(=C\c1cccc(F)c1)c1nc2ccccc2s1`, the inhibition in [1] worked out at 94%. The compound also had an IC50 on Trans-sialidase [2] of 120 µM. `OC[C@H]1O[C@@H](O[C@@H]2[C@@H](CO)O[C@](O)(CO)[C@H]2O)[C@H](O)[C@@H](O)[C@H]1O` [LACTULOSE]: the IC50 against Trans-sialidase [3] was 570 µM. For the compound `COc1ccc(/C=C(\CC(=O)O)c2nc3ccccc3s2)cc1OC`, the inhibition in experiment [5] is 84%. At Trans-sialidase [2], this compound yielded an IC50 of 180 µM. In experiment [1], `O=C(O)CC(C(=O)Nc1cc(C(F)(F)F)cc(C(F)(F)F)c1)C1=CCCCC1` (stereo unspecified) came in with an inhibition of 32%. In turn, `COc1ccc(Nc2nc3ccccc3nc2NS(=O)(=O)c2ccc(NC(C)=O)cc2)c(OC)c1` gave an inhibition in experiment [7] of 32%. `O=C(O)C/C(=C\c1cccc(O)c1)c1nc2ccccc2s1`: the IC50 against Trans-sialidase [4] stood at 520 µM. The compound further returned an inhibition in experiment [8] of 30%. `Cc1ccc(C)c(/C=C(\CC(=O)O)c2nc3ccccc3s2)c1` showed an inhibition in experiment [1] of 91%. The compound also yielded an IC50 on Trans-sialidase [2] of 120 µM.

At Trans-sialidase [3], `CC(=O)N[C@H]1[C@H]([C@H](O)[C@H](O)CO)OC(C(=O)O)=C[C@@H]1O` [NEU5AC2EN] registered a Ki of 12300 µM.

In experiment [1], `COc1ccc(C(CC(=O)O)NC(=O)COc2cc(C)ccc2C)cc1OC` (stereo unspecified) showed an inhibition of 30%.

With `COc1ccc(CC(=O)Nc2ccc(S(=O)(=O)Nc3nc(C)cc(C)n3)cc2)cc1`, in [5], the inhibition turned out to be 42%.

Compound `CC(=O)Nc1ccc(C(=O)O)nc1N` gave an IC50 against Trans-sialidase [3] of 440 µM.

`CC(=O)Nc1ccc(S(=O)(=O)Nc2nc(-c3ccccc3)c(-c3ccccc3)o2)cc1` registered an inhibition in [9] of 22%. Consider `CC(=O)Nc1ccc(C(=O)O)cc1CO`, for which the midpoint of inhibition against Trans-sialidase [3], the IC50, lay at 540 µM. In turn, `CC(C)Oc1ccccc1/C=C(\CC(=O)O)c1nc2ccccc2s1` came in with an inhibition in experiment [1] of 92%. Also, the IC50 on Trans-sialidase [4] stood at 290 µM; on Trans-sialidase [2] it was 150 µM. `CCCOC(=O)c1c(NC(=O)C2CCCCC2C(=O)O)sc(C)c1C` (stereo unspecified) showed an inhibition in [1] of 87%. The 50% inhibitory concentration (IC50) against Trans-sialidase [2] amounted to 210 µM. Compound `COc1cccc(CNC(=O)Cc2c(C(=O)O)[nH]c3ccc(Cl)cc23)c1` came in with an inhibition in experiment [5] of 57%. As to `CCn1nc(NS(=O)(=O)c2ccc(C)cc2)c2cc3cc(C)ccc3nc21`, the outcome in experiment [10] was inactive.

For `CC(=O)Nc1ccc(S(=O)(=O)Nc2nc3n(n2)C(c2ccc(Cl)cc2)C=C(c2ccccc2)N3)cc1` (stereo unspecified), the outcome in experiment [11] was inactive. In experiment [1], `O=C(O)C1CC=C(Cl)CC1C(=O)NCC1OCCc2ccccc21` (stereo unspecified) displayed an inhibition of 26%. In the case of `CCOP(=O)(O)C1=C[C@H](O)[C@@H](NC(C)=O)[C@H](OCCO)C1`, the IC50 at Trans-sialidase [3] is 5000 µM. In [5], `O=c1[nH]c(O)c(C(c2ccc3c(c2)CN2CCOCC2O3)c2c(O)[nH]c(=O)[nH]c2=O)c(=O)[nH]1` (stereo unspecified) displayed an inhibition of 28%.

Compound `Cc1ncc(COP(=O)(O)O)c(C=O)c1O` [PYRIDOXAL PHOSPHATE ANHYDROUS] returned a Ki at Trans-sialidase [3] of 7300 µM. For `CC(=O)c1sc(C(C)(C)C)cc1NC(=O)c1ccccc1C(=O)O`, in experiment [1], the inhibition came out at 84%. Further, the IC50 at Trans-sialidase [2] came out at 270 µM.
